From ChEMBL document CHEMBL1221338, “New antitumoral agents I: In vitro anticancer activity and in vivo acute toxicity of synthetic 1,5-bis(4-hydroxy-3-methoxyphenyl)-1,4-pentadien-3-one and derivatives” (Bioorg Med Chem, 2010) come the findings set out here.

The test system of one data set is NCI-H460. In words: Antitumor activity against human NCI-H460 cells after 48 hrs by SRB assay. The format is functional, cell-based. The settings on record: NCI-H460, 48 h. The procedure, abridged:
(§1)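 Human tumor lines in medium with 5% FBS and gentamicin, exposed in 96-well plates to four concentrations given in DMSO for 48 h at 37 °C, 5% CO₂. Cells fixed with trichloroacetic acid (added as 50% solution) for 30 min at 4 °C, washed, dried, stained with sulphorhodamine B. Protein content read at 540 nm.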

The test system of another data set is UACC-62. In words: Antitumor activity against human UACC62 cells after 48 hrs by SRB assay. The format is functional, cell-based. The settings on record: UACC-62, 48 h. The procedure, abridged: as §1
Background: In SRB staining, fixed cells bind dye roughly in proportion to their protein.

Another data set relates to PC-3. In words: Antitumor activity against human PC3 cells after 48 hrs by SRB assay. The data set is classed as functional, cell-based. The settings on record: PC-3, 48 h. The procedure, abridged: as §1
Data set [1] is described as follows: Antitumor activity against human 786-O cells after 48 hrs by SRB assay. The format is functional, cell-based. The settings on record: 786-0, 48 h. In outline: as §1
Data set [2] can be described thus: Antitumor activity against human NCI/ADR cells after 48 hrs by SRB assay. The format is functional, cell-based. The settings on record: NCI/ADR-RES. In outline:
as §1

A further data set deals with OVCAR-3. As to the kind of experiment: Antitumor activity against human OVCAR-3 cells after 48 hrs by SRB assay. The data set is classed as functional, cell-based. The settings on record: OVCAR-3, 48 h. The procedure, abridged: as §1
A further data set deals with MCF7. As to the kind of experiment: Antitumor activity against human MCF7 cells after 48 hrs by SRB assay. The data set is classed as functional, cell-based. The settings on record: MCF7, 48 h. The procedure, abridged: as §1
The subject of the next data set is K562. In words: Antitumor activity against human K562 cells after 48 hrs by SRB assay. The data set is classed as functional, cell-based. The settings on record: K562, 48 h. In outline:
as §1

A further data set concerns HT-29. As to the kind of experiment: Antitumor activity against human HT-29 cells after 48 hrs by SRB assay. The format is functional, cell-based. The settings on record: HT-29, 48 h. In outline:
as §1

Data set [3] is described as follows: Toxicity in Swiss albino mouse for 14 days. The data set is classed as organism-based. The settings on record: in vivo. In outline: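 Male albino Swiss mice (~25 g; 20 animals split equally into treated and control groups), acclimatised at least 7 days and fasted 12 h. Single intraperitoneal dose of 1, 2.5 or 5 g/kg body weight. Deaths and signs of toxicity observed for at least 14 days. LD50 by Litchfield and Wilcoxon's method; OECD425 protocol.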

A further data set has as its system L1210. In words: Antiproliferative activity against mouse L1210 cells after 24 hrs by MTT assay. The format is functional, cell-based. The settings on record: L1210, 24 h. In outline: (§2)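 Murine tumor cells grown to confluence, then exposed for 24 h to a range of concentrations diluted in Miglyol 810, with a Miglyol-only diluent control. MTT (5 mg/ml stock) added for 3 h at 37 °C, 5% CO₂. Plates centrifuged, supernatant removed, formazan dissolved in DMSO, absorbance read at 540 nm.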

A short description of data set [4]: Antiproliferative activity against mouse macrophages after 24 hrs by MTT assay. The format is cell-based. The settings on record: Macrophage. In outline:
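Peritoneal macrophages lavaged from anesthetized normal Balb-C mice with heparinized saline. Cells pelleted, resuspended in RPMI-1640 with 10% FBS at 10⁶/ml, plated, and exposed for 24 h to compound dilutions in Miglyol 810, with a diluent control. MTT (5 mg/ml stock) for 3 h at 37 °C, formazan dissolved in DMSO, read at 540 nm.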
A general note: Tetrazolium assays rely on reduction of a dye to a coloured formazan, in cell work by metabolically active cells.

The test system of another data set is B16-F10. As to the kind of experiment: Antiproliferative activity against mouse B16F10 cells after 24 hrs by MTT assay. The data set is classed as functional, cell-based. The settings on record: B16-F10, 24 h. In outline: as §2

Each structure is given as a SMILES string.

Turning to `COc1cc(/C=C/C(/C=C/c2ccc(O)c(OC)c2)=C(C#N)C#N)ccc1O`, the IC50 turned out to be 6.89 µM in the data set with NCI-H460; 3.34 µM with UACC-62; 4.25 µM in the data set with PC-3; 7.14 µM in [1]; 2.97 µM in data set [2]; 115 µM with OVCAR-3. Also, the IC50 with MCF7 turned out to be 5.24 µM; in the data set on K562, 7.59 µM; in the data set on HT-29, 3.37 µM.
Regarding `COc1cc(/C=C/C(=O)/C=C/c2ccc(OCC=C(C)C)c(OC)c2)ccc1OCC=C(C)C`, the half-maximal inhibitory concentration (IC50) in the data set on NCI-H460 is 34.1 µM; with UACC-62 it was 30.6 µM; in the data set on PC-3 it was 60.5 µM; in data set [1], 7.87 µM; in data set [2], 7.22 µM; in the data set on OVCAR-3, 30.3 µM. The IC50 with MCF7 was found to be 18.2 µM; in the data set with K562 it was 4.8 µM; in the data set with HT-29, 4.04 µM.
Regarding `COc1ccc(/C=C/C(=O)/C=C/c2ccc(OC)c(OC)c2)cc1OC`, the IC50 was 1.86 µM with NCI-H460; 2.12 µM with UACC-62; 2.32 µM with PC-3; 3.36 µM in data set [1]; 2.37 µM in data set [2]; 2.32 µM with OVCAR-3. Also, the IC50 in the data set on MCF7 was 2 µM; with K562 it was 1.83 µM; in the data set with HT-29, 2.43 µM.
In the case of `COc1cc(/C=C/C(=O)/C=C/c2ccc(OC(C)=O)c(OC)c2)ccc1OC(C)=O`, the IC50 in the data set with NCI-H460 came to 1.7 µM; in the data set on UACC-62, 4.31 µM; with PC-3, 0.95 µM; in data set [1] it was 0.66 µM; with L1210, 246 µM; in [4] it was 275 µM. Moreover, the IC50 in data set [2] was 3.12 µM; with B16-F10, 220 µM; in the data set on OVCAR-3, 1.39 µM; with MCF7, 1.09 µM; with K562 it was 1.41 µM; with HT-29, 1.48 µM. Further, in data set [3], the LD50 at 336 h worked out at 3680 mg/kg.
On to `COc1cc(/C=C/C(=O)/C=C/c2ccc(O)c(OC)c2)ccc1O`, for which the IC50 worked out at 1.53 µM with NCI-H460; 0.09 µM in the data set on UACC-62; 1.25 µM with PC-3; 1.99 µM in data set [1]; 56.1 µM in the data set with L1210; 51.8 µM in data set [4]. The IC50 in [2] amounted to 0.83 µM; in the data set on B16-F10, 21.5 µM; with OVCAR-3, 2.2 µM; with MCF7, 0.12 µM; in the data set on K562 it was 1.84 µM; in the data set on HT-29 it was 2.3 µM. The molecule also displayed an LD50 at 336 h in [3] of 8540 mg/kg.

The IC50 is the concentration that gives 50% inhibition. Low values mean higher potency, high ones lower potency. As usually defined, the LD50 is the dose at which mortality reaches 50%. Lower therefore signals greater toxicity.
